Measured values: ChEMBL document CHEMBL1629624, “In vitro and in vivo studies to characterize the clearance mechanism and potential cytochrome P450 interactions of anidulafungin” (Antimicrob Agents Chemother, 2009)
*1 amine or outer side, *2 acyl side, *3 side chain or, on linkers, in order; H or OH if unused. Where a SMILES comes first, the peptide text is derived from it. Bridges are numbered along the chain shown (N, C = ends). [ ]: non-standard residue; d: D form. The star is where a group is joined. pTerphenylCO(4''-OnC5H11) = CCCCCOc1ccc(-c2ccc(-c3ccc(C(=O)*)cc3)cc2)cc1; Orn(4R-OH,5R-OH) = O=C([C@H](C[C@@H](O)[C@@H](O)N[*:3])N[*:1])[*:2]; hTyr(3S-OH,4S-OH) = N[C@H](C(=O)O)[C@H](O)[C@@H](O)c1ccc(O)cc1; Pro(3S-OH,4S-Me) = C[C@H]1CN[C@H](C(=O)O)[C@H]1O; Hyp = O=C(O)[C@@H]1C[C@@H](O)CN1

Tests used:
Cytochrome P450 1A2 = biological target: T1, Cytochrome P450 1A2 (Homo sapiens, UniProt P05177); experiment: Inhibition of human CYP1A2; assay type: ADME
T1 sequence (P05177 whole entry): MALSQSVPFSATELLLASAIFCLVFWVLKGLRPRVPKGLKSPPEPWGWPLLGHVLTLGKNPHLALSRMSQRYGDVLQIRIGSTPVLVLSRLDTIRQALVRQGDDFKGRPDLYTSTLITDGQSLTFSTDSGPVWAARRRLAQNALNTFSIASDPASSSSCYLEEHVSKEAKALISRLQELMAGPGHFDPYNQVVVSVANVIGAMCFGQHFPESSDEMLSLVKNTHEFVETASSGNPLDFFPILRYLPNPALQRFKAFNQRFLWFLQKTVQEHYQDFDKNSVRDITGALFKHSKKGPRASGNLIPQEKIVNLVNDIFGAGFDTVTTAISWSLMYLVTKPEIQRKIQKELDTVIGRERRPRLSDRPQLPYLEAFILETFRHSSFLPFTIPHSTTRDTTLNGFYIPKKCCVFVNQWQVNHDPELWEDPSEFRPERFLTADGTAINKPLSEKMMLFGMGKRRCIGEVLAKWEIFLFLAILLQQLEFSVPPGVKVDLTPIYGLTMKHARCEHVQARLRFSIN

Cytochrome P450 2B6 = biological target: T2, Cytochrome P450 2B6 (Homo sapiens, UniProt P20813); experiment: Inhibition of human CYP2B6; assay type: ADME
T2 sequence (P20813 whole entry): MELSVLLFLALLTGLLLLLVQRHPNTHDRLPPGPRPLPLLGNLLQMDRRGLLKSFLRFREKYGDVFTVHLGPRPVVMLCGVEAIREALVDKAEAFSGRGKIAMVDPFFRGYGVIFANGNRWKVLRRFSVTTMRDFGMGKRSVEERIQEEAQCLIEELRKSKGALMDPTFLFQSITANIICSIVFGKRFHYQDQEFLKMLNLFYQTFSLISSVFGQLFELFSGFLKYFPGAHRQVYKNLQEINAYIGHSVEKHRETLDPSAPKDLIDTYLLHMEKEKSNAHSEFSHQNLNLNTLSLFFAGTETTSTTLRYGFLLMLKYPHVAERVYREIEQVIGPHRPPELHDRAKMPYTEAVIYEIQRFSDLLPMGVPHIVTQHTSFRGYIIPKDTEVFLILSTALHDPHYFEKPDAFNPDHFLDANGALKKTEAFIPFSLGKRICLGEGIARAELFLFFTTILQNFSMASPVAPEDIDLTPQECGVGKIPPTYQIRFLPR
Method in brief: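 Pooled liver microsomes from 53 human donors. Marker reactions: bupropion hydroxylase for CYP2B6. Incubations run in duplicate. IC50 taken from four to six concentrations.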

Cytochrome P450 2C8 [1] = biological target: T3, Cytochrome P450 2C8 (Homo sapiens, UniProt P10632); experiment: Inhibition of human CYP2C8 using amodiaquine as a substrate; assay type: ADME
T3 sequence (P10632 whole entry): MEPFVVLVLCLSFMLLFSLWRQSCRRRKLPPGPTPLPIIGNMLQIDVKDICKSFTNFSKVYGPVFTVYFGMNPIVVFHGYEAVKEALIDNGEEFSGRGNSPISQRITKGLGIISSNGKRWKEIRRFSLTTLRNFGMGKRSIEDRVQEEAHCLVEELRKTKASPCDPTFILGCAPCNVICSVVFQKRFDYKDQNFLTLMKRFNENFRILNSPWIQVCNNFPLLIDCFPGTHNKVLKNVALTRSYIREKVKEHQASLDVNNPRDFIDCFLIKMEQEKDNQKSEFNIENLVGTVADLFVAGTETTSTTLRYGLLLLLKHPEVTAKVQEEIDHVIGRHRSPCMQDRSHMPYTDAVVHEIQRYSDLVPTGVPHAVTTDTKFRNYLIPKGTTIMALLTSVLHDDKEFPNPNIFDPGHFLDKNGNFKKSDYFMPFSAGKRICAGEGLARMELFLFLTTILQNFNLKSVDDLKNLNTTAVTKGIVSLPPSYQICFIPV
Method in brief: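 CYP2C8 measured as amodiaquine N-deethylase in pooled human liver microsomes from 53 donors. Incubations run in duplicate. IC50 fitted from the concentration series.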

Cytochrome P450 2C8 [2] = biological target: T3, Cytochrome P450 2C8; experiment: Inhibition of human CYP2C8 using rosiglitazone as a substrate; assay type: ADME
Method in brief: (§1)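 Heterologously expressed human CYP2C8, with rosiglitazone N-desmethylase as the marker reaction. […] Incubations run in duplicate.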

Cytochrome P450 2C9 = Cytochrome P450 2C9 (Homo sapiens, UniProt P11712); experiment: Inhibition of human CYP2C9; assay type: ADME
Cytochrome P450 2C19 = Cytochrome P450 2C19 (Homo sapiens, UniProt P33261); experiment: Inhibition of human CYP2C19; assay type: ADME
Cytochrome P450 2D6 = Cytochrome P450 2D6 (Homo sapiens, UniProt P10635); experiment: Inhibition of human CYP2D6; assay type: ADME
Cytochrome P450 3A4 = Cytochrome P450 3A4 (Homo sapiens, UniProt P08684); experiment: Inhibition of human CYP3A4; assay type: ADME
CYP2C8 = biological target: T4, CYP2C8 (Homo sapiens, UniProt P10632); experiment: Inhibition of human CYP2C8 at 17.5 uM in presence of rosiglitazone; assay type: ADME; details: probe rosiglitazone; method in brief: as §1
T4 sequence (P10632 whole entry): T3 sequence (P10632 whole entry)

[3] = Ratio of AUC in blood to plasma for Sprague-Dawley at 5 mg/kg, iv by liquid scintillation counting; assay type: ADME, organism-based; parameters: dose 5 mg/kg, route intravenous; details: rat, in vivo
Method in brief: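 Male Sprague-Dawley rats, single i.v. bolus of [14C]drug. Blood by cardiac puncture from three noncannulated rats killed at each time from 0.25 to 168 h; plasma separated from an aliquot. Radioactivity by liquid scintillation counting. Parameters come from a composite profile of mean values, taking 1 g as equal to 1 ml.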

[4] = Cmax in human plasma at 100 mg, iv by LC-MS/MS analysis; assay type: ADME, organism-based; parameters: dose 100 mg, route intravenous
Method in brief: (§2)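 Nine healthy adult men, single i.v. infusion of [14C]drug over 100 min at 1 mg/min (planned 100 mg; mean delivered 88.3 mg). Heparinized blood taken from predose through day 10 and at follow-up. Parent drug in plasma measured by validated LC-MS/MS. Noncompartmental analysis; values are means (%CV).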

[5] = Tmax in human plasma at 100 mg, iv by LC-MS/MS analysis; assay type: ADME, organism-based; method in brief: as §2
[6] = Half life in human plasma at 100 mg, iv by LC-MS/MS analysis; assay type: ADME, organism-based; method in brief: as §2
[7] = Mean residence time in human plasma at 100 mg, iv by LC-MS/MS analysis; assay type: ADME, organism-based; method in brief: as §2
[8] = Volume of distribution at steady state in human plasma at 100 mg, iv by LC-MS/MS analysis; assay type: ADME, organism-based; details: read-out: Vdss
Method in brief: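 Healthy adult men (n = 9), single i.v. infusion of [14C]drug over 100 min at 1 mg/min. 100 mg was planned; the mean dose actually given was 88.3 mg. Heparinized blood drawn from 0 h through day 10 and at 6–8 weeks. Parent drug in plasma measured by validated LC-MS/MS. Noncompartmental analysis, given as mean (%CV).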

Plasma = experiment: Clearance in human plasma at 100 mg, iv by LC-MS/MS analysis; assay type: ADME, organism-based; details: in vivo; method in brief: as §2

Chain of Cytochrome P450 2D6 (P10635 whole entry): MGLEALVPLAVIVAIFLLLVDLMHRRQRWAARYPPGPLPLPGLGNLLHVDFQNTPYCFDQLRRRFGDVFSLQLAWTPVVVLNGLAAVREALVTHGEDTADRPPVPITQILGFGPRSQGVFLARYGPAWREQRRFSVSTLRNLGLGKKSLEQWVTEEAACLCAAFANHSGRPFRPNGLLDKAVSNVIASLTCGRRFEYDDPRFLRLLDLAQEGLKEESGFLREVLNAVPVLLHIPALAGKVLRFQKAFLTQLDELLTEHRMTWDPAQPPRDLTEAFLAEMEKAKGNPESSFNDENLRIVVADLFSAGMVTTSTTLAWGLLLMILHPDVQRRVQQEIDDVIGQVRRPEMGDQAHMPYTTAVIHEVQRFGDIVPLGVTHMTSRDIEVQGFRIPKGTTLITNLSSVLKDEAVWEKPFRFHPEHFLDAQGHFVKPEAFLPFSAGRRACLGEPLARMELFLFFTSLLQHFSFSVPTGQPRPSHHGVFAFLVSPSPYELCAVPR
Chain of Cytochrome P450 2C19 (P33261 whole entry): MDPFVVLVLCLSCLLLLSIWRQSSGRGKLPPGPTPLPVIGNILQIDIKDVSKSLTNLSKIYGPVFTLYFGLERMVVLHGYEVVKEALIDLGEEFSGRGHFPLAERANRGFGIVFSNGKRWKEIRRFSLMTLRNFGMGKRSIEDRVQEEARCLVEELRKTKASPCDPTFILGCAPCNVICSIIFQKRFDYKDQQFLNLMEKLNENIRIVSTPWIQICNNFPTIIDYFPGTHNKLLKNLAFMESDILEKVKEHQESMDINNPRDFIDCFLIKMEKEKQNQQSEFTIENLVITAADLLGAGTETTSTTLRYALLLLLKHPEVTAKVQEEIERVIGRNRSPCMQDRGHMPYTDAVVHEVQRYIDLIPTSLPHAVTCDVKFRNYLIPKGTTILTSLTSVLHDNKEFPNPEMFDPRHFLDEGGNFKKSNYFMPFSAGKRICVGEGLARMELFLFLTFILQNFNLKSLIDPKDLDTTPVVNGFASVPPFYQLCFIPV
Chain of Cytochrome P450 3A4 (P08684 whole entry): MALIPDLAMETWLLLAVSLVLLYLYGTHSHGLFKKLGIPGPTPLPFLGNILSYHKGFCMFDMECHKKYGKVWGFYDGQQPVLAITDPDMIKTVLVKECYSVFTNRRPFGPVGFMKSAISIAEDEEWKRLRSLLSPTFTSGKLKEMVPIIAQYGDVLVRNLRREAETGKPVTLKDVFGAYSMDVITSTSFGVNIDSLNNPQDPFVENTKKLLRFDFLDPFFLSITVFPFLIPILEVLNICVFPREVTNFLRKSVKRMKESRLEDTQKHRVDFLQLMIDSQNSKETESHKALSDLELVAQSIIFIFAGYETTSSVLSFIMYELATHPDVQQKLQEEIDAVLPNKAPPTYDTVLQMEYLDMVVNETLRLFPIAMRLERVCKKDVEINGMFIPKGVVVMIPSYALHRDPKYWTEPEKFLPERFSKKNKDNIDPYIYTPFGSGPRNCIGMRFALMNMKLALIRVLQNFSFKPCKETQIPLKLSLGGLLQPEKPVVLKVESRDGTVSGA
Chain of Cytochrome P450 2C9 (P11712 whole entry): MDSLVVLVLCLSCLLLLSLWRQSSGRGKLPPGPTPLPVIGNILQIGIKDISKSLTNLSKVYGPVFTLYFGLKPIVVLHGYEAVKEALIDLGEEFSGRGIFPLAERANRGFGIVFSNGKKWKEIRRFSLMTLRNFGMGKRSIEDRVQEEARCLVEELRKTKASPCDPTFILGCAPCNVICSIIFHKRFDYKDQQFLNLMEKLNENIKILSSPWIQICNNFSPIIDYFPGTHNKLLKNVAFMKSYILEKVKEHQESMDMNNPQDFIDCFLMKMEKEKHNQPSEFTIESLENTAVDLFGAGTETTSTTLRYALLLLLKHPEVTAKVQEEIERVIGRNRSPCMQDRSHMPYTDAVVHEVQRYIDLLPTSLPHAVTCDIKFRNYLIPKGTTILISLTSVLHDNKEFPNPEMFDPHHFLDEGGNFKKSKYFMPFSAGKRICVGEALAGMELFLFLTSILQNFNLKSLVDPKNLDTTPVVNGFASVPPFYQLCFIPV

For `CCCCCOc1ccc(-c2ccc(-c3ccc(C(=O)N[C@H]4C[C@@H](O)[C@@H](O)NC(=O)[C@@H]5[C@@H](O)[C@@H](C)CN5C(=O)[C@H]([C@@H](C)O)NC(=O)[C@H]([C@H](O)[C@@H](O)c5ccc(O)cc5)NC(=O)[C@@H]5C[C@@H](O)CN5C(=O)[C@H]([C@@H](C)O)NC4=O)cc3)cc2)cc1` [ANIDULAFUNGIN] ({pTerphenylCO(4''-OnC5H11)}-[Orn(4R-OH,5R-OH)]T[Hyp][hTyr(3S-OH,4S-OH)]T[Pro(3S-OH,4S-Me)]; lactam 1-C), the IC50 (Cytochrome P450 1A2) was > 17.5 µM, the IC50 (Cytochrome P450 2B6) was > 17.5 µM and the IC50 (Cytochrome P450 2C8 [1]) was 12 µM. For the same compound, the IC50 (Cytochrome P450 2C8 [2]) was > 17.5 µM, the IC50 (Cytochrome P450 2C9) was > 17.5 µM and the IC50 (Cytochrome P450 2C19) was > 17.5 µM. The IC50 (Cytochrome P450 2D6) was > 17.5 µM, the IC50 (Cytochrome P450 3A4) was > 17.5 µM and the inhibition at 17.5 µM (CYP2C8) was 34.3%. For the same compound, the Ratio [3] was 1.5, the Cmax [4] was 3630 ng/mL and the Tmax [5] was 1.78 h. The half-life [6] was 27.7 h, the MRT [7] was 35.6 h and the Vd [8] was 32.6 L. For the same compound, the CL (Plasma) was 0.913 L/h.
